Laboratory results taken from ChEMBL document CHEMBL1212799 (2010).
Values after ≈ are worked out from the molar mass of the structure shown.

Legend:
[1] = test system: Klebsiella pneumoniae; assay: Antibacterial activity against Klebsiella pneumoniae isolate 368 in vitro pharmacodynamic model; type: functional
How it was run: (§1)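 Simulated peak 38.4 µg/ml, trough 3.04 µg/ml. CAMHB at 37°C, 10^6 CFU/ml from overnight culture, drug started at 0.5 h. Two treated models plus one growth control. Change in log10 CFU/ml over 24 h on blood agar. Detection limit 10^1 CFU/ml.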

[2] = test system: Klebsiella pneumoniae; assay: fT>MIC in Klebsiella pneumoniae isolate 353 at 2 gram for every 8 hrs administered as 3 hrs infusion measured over 16-24 hrs in in vitro pharmcodynamic model; type: functional, isoalte 353
How it was run: (§2)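 Samples assayed by HPLC (linear 0.25–40 µg/ml). Time free drug stayed above the modal triplicate broth-microdilution MIC (CLSI) calculated for each 8-h interval.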

[3] = test system: Klebsiella pneumoniae; assay: fT>MIC in Klebsiella pneumoniae isolate 368 at 2 gram for every 8 hrs administered as 3 hrs infusion measured over 0-8 hrs in in vitro pharmcodynamic model; type: functional; how it was run: as §2
[4] = test system: Klebsiella pneumoniae; assay: fT>MIC in Klebsiella pneumoniae isolate 360 at 2 gram for every 8 hrs administered as 3 hrs infusion over 24 hrs in in vitro pharmcodynamic model; type: functional; how it was run: as §2
[5] = test system: Klebsiella pneumoniae; assay: fT>MIC in Klebsiella pneumoniae isolate 357 at 2 gram for every 8 hrs administered as 3 hrs infusion measured over 16-24 hrs in in vitro pharmcodynamic model; type: functional; how it was run: as §2
[6] = test system: Klebsiella pneumoniae; assay: Antibacterial activity against Klebsiella pneumoniae isolate 354 assessed as reduction of bacterial count at 8 ug/ml within 6 hrs in vitro pharmacodynamic model; type: functional
[7] = test system: Klebsiella pneumoniae; assay: fT>MIC in Klebsiella pneumoniae isolate 353 at 2 gram for every 8 hrs administered as 3 hrs infusion measured over 0-8 hrs in in vitro pharmcodynamic model; type: functional, isoalte 353; how it was run: as §2
[8] = test system: Klebsiella pneumoniae; assay: fT>MIC in Klebsiella pneumoniae isolate 368 at 2 gram for every 8 hrs administered as 3 hrs infusion measured over 8-16 hrs in in vitro pharmcodynamic model; type: functional
[9] = test system: Klebsiella pneumoniae; assay: fT>MIC in Klebsiella pneumoniae isolate 377 at 2 gram for every 8 hrs administered as 3 hrs infusion over 24 hrs in in vitro pharmcodynamic model; type: functional
[10] = test system: Klebsiella pneumoniae; assay: fT>MIC in Klebsiella pneumoniae isolate 328A at 2 gram for every 8 hrs administered as 3 hrs infusion measured over 16-24 hrs in in vitro pharmcodynamic model; type: functional; how it was run: as §2
[11] = test system: Pseudomonas aeruginosa; assay: Antibacterial activity against Pseudomonas aeruginosa isolate 988 assessed as reduction of bacterial count at 16 ug/ml within 6 hrs in vitro pharmacodynamic model; type: functional
[12] = test system: Klebsiella pneumoniae; assay: Antibacterial activity against Klebsiella pneumoniae isolate 361 in vitro pharmacodynamic model; type: functional
How it was run: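 Inoculum 10^6 CFU/ml; dosing began 0.5 h after inoculation. Two treated models plus one untreated control per isolate; blood-agar counts; change in log10 CFU/ml over 24 h (detection limit 10^1); drug levels checked by HPLC.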

[13] = test system: Pseudomonas aeruginosa; assay: fT>MIC in Pseudomonas aeruginosa isolate 1030 at 2 gram for every 8 hrs administered as 3 hrs infusion measured over 16-24 hrs in in vitro pharmcodynamic model; type: functional
[14] = test system: Pseudomonas aeruginosa; assay: Antibacterial activity against Pseudomonas aeruginosa isolate 762 assessed as reduction of bacterial count at 16 ug/ml within 6 hrs in vitro pharmacodynamic model; type: functional
[15] = test system: Klebsiella pneumoniae; assay: fT>MIC in Klebsiella pneumoniae isolate 377 at 2 gram for every 8 hrs administered as 3 hrs infusion measured over 0-8 hrs in in vitro pharmcodynamic model; type: functional
[16] = test system: Pseudomonas aeruginosa; assay: fT>MIC in Pseudomonas aeruginosa isolate 762 at 2 gram for every 8 hrs administered as 3 hrs infusion measured over 16-24 hrs in in vitro pharmcodynamic model; type: functional
[17] = test system: Pseudomonas aeruginosa; assay: fT>MIC in Pseudomonas aeruginosa isolate 1030 at 2 gram for every 8 hrs administered as 3 hrs infusion measured over 8-16 hrs in in vitro pharmcodynamic model; type: functional
[18] = test system: Pseudomonas aeruginosa; assay: Antibacterial activity against Pseudomonas aeruginosa isolate 1030 in vitro pharmacodynamic model; type: functional; how it was run: as §1
[19] = test system: Klebsiella pneumoniae; assay: fT>MIC in Klebsiella pneumoniae isolate 351 at 2 gram for every 8 hrs administered as 3 hrs infusion over 24 hrs in in vitro pharmcodynamic model; type: functional; how it was run: as §2

In the case of `C[C@@H](O)[C@H]1C(=O)N2C(C(=O)O)=C(S[C@@H]3CN[C@H](C(=O)N(C)C)C3)[C@H](C)[C@H]12` [MEROPENEM], the MIC [1] is reported as 32 µg/mL (≈ 83.4 µM), the “fT>MIC” value [2] is reported as 0% and the “fT>MIC” value [3] is reported as 0%. The “fT>MIC” value [4] was 47%, the “fT>MIC” value [5] was 0% and the log10cfu [6] was over 3. For the same compound, the “fT>MIC” value [7] was 38%, the “fT>MIC” value [8] was 0% and the “fT>MIC” value [9] was 100%. The “fT>MIC” value [10] was 78%, the log10cfu [11] was “>=3” and the MIC [12] was 64 µg/mL (≈ 167 µM). For the same compound, the “fT>MIC” value [13] was 78%, the log10cfu [14] was “>=3” and the “fT>MIC” value [15] was 100%. The “fT>MIC” value [16] was 56%, the “fT>MIC” value [17] was 78% and the MIC [18] was 8 µg/mL (≈ 20.9 µM). For the same compound, the “fT>MIC” value [19] was 69%.
